Source: ChEMBL document CHEMBL1128260, “3-deaza- and 7-deaza-5'-noraristeromycin and their antiviral properties” (1995)
Converted amounts (≈) assume the structure as drawn.

Key:
Assay type in all cases: functional
MDCK [1] = assay: Tested for the concentration required to cause a microscopically detectable alteration of MCDK cell morphology; conditions: Canis lupus familiaris; read-out: MIC50
How it was run: (§1)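 Confluent E6SM, HeLa, Vero or MDCK cell cultures exposed to varying test-compound concentrations and examined microscopically. The value is the concentration causing a microscopically detectable alteration of normal cell morphology.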

E6SM [2] = assay: The minimum inhibitory concentration required to reduce Vaccinia virus induced cytopathicity by 50% in E6SM cells; conditions: Homo sapiens
How it was run: (§2)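 Confluent cell monolayers in microtiter trays were inoculated with 100 CCID50 of virus and allowed 1 h adsorption, then residual virus was removed. Cultures were incubated with varying compound concentrations (400, 200, 100, ... µg/mL). Cytopathicity was scored once it was complete in the untreated infected controls. The value is the concentration reducing virus-induced cytopathicity by 50%.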

Vero [3] = assay: The minimum inhibitory concentration required to reduce forest virus (ATCC VR-67) induced cytopathicity by 50% in Vero cells; conditions: Chlorocebus sabaeus; how it was run: as §2
HEL [4] = assay: Tested for the concentration required to cause a microscopically detectable alteration of HEL cell morphology; conditions: Homo sapiens; read-out: MIC50
E6SM [5] = assay: Tested for concentration required to cause a microscopically detectable alteration of E6SM cell morphology; conditions: Homo sapiens; read-out: MIC50; how it was run: as §1
Vero [6] = assay: The minimum inhibitory concentration required to reduce Arenavirus (Tacaribe) induced cytopathicity by 50% was measured on Vero cells; conditions: Chlorocebus sabaeus; how it was run: as §2
CCRF-CEM [7] = assay: The minimum inhibitory concentration required to reduce HIV-1(IIIB) virus induced cytopathicity by 50% was measured on CEM cells; conditions: Homo sapiens
How it was run: (§3)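 CEM cells at 250,000-300,000 cells/mL were infected with HIV-1 (IIIB) or HIV-2 (ROD) at 100 CCID50/mL. The infected suspension was added to serial compound dilutions and incubated 4 days at 37 °C. Cultures were then examined for syncytium (giant cell) formation, and the 50% inhibitory concentration was recorded.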

E6SM [8] = assay: The minimum inhibitory concentration required to reduce Vesicular Stomatitis Virus induced cytopathicity by 50% in E6SM cells; conditions: Homo sapiens; how it was run: as §2
CCRF-CEM [9] = assay: The minimum inhibitory concentration required to reduce HIV-2(ROD) virus induced cytopathicity by 50% was measured on CEM cells; conditions: Homo sapiens; how it was run: as §3
HEL [10] = assay: The minimum inhibitory concentration required to reduce CMV(AD-169) virus induced cytopathicity by 50% was measured on HEL cells; conditions: Homo sapiens; how it was run: as §2
HeLa [11] = assay: The minimum inhibitory concentration required to reduce Vesicular Stomatitis Virus induced cytopathicity by 50% in HeLa cells; conditions: Homo sapiens; how it was run: as §2
Vero [12] = assay: The minimum inhibitory concentration required to reduce Sindbis virus ([…]) induced cytopathicity by 50% in Vero cells; conditions: Chlorocebus sabaeus; how it was run: as §2
E6SM [13] = assay: The minimum inhibitory concentration required to reduce HSV-2(G) virus induced cytopathicity by 50% was measured on E6SM cells; conditions: Homo sapiens; how it was run: as §2
Vero [14] = assay: The minimum inhibitory concentration required to reduce Arenavirus (Junin) induced cytopathicity by 50% was measured on Vero cells; conditions: Chlorocebus sabaeus; how it was run: as §2
MDCK [15] = assay: The minimum inhibitory concentration required to reduce Influenza B virus induced cytopathicity by 50% was measured on MDCK cells; conditions: Canis lupus familiaris; how it was run: as §2
HEL [16] = assay: The minimum inhibitory concentration required to reduce VZV(Oka) virus induced cytopathicity by 50% was measured on HEL cells; conditions: Homo sapiens; how it was run: as §2
E6SM [17] = assay: The minimum inhibitory concentration required to reduce HSV-1(KOS) virus induced cytopathicity by 50% was measured on E6SM cells; conditions: Homo sapiens; how it was run: as §2
Vero [18] = assay: The minimum inhibitory concentration required to reduce Parainfluenza virus type 3(ATCC VR-93) induced cytopathicity by 50% in Vero cells; conditions: Chlorocebus sabaeus; how it was run: as §2
HEL [19] = assay: The minimum inhibitory concentration required to reduce CMV(Davis) virus induced cytopathicity by 50% was measured on HEL cells; conditions: Homo sapiens; how it was run: as §2
Vero [20] = assay: Tested for concentration required to cause a microscopically detectable alteration of Vero cell morphology; conditions: Chlorocebus sabaeus; read-out: MIC50; how it was run: as §1
HeLa [21] = assay: The minimum inhibitory concentration required to reduce Polio-1 virus induced cytopathicity by 50% in HeLa cells; conditions: Homo sapiens; how it was run: as §2
CCRF-CEM [22] = assay: Tested for concentration required to cause a microscopically detectable alteration of CEM cell morphology; conditions: Homo sapiens
[23] = test system: Respiratory syncytial virus; assay: The minimum inhibitory concentration required to reduce RSV(Long) virus induced cytopathicity by 50% in HeLa cells; conditions: human respiratory syncytial virus; how it was run: as §2
HEL [24] = assay: The minimum inhibitory concentration required to reduce VZV(YS) virus induced cytopathicity by 50% was measured on HEL cells; conditions: Homo sapiens; how it was run: as §2
HeLa [25] = assay: The minimum inhibitory concentration required to reduce Coxsackie B4 virus induced cytopathicity by 50% in HeLa cells.; conditions: Homo sapiens; how it was run: as §2
Vero [26] = assay: The minimum inhibitory concentration required to reduce Reo-1 virus (ATCC VR-230) induced cytopathicity by 50% was measured in Vero cells; conditions: Chlorocebus sabaeus; how it was run: as §2
MDCK [27] = assay: The minimum inhibitory concentration required to reduce Influenza A virus induced cytopathicity by 50% was measured on MDCK cells; conditions: Canis lupus familiaris; how it was run: as §2
HeLa [28] = assay: Tested for concentration required to cause a microscopically detectable alteration of HeLa cell morphology; conditions: Homo sapiens; read-out: MIC50; how it was run: as §1
HEL [29] = assay: The minimum inhibitory concentration required to reduce TK-VZV(07-1) virus induced cytopathicity by 50% was measured on HEL cells; conditions: Homo sapiens; how it was run: as §2
HEL [30] = assay: The minimum inhibitory concentration required to reduce TK-VZV(YS-R) virus induced cytopathicity by 50% was measured on HEL cells; conditions: Homo sapiens; how it was run: as §2
E6SM [31] = assay: The minimum inhibitory concentration required to reduce TK HSV-1 (B2006) virus induced cytopathicity by 50% in E6SM cells; conditions: Homo sapiens; how it was run: as §2
E6SM [32] = assay: The minimum inhibitory concentration required to reduce TK-HSV-1(VMW 1837) virus induced cytopathicity by 50% in E6SM cells; conditions: Homo sapiens; how it was run: as §2

Structure (SMILES)	Minimum cytotoxic concentration (MDCK [1]) [µg/mL]	MIC50 (E6SM [2]) [µg/mL]	MIC50 (Vero [3]) [µg/mL]	Minimum cytotoxic concentration (MCC) (HEL [4]) [µg/mL]	minimum cytotoxic concentration (microscopic alteration of cell morphology) (E6SM [5]) [µg/mL]	MIC50 (Vero [6]) [µg/mL]	MIC50 (E6SM [8]) [µg/mL]	MIC50 (HEL [10]) [µg/mL]	MIC50 (HeLa [11]) [µg/mL]	MIC50 (Vero [12]) [µg/mL]	MIC50 (E6SM [13]) [µg/mL]	MIC50 (Vero [14]) [µg/mL]	MIC50 (MDCK [15]) [µg/mL]	MIC50 (HEL [16]) [µg/mL]	MIC50 (E6SM [17]) [µg/mL]	MIC50 (Vero [18]) [µg/mL]	MIC50 (HEL [19]) [µg/mL]	Minimum cytotoxic concentration (Vero [20]) [µg/mL]	MIC50 (HeLa [21]) [µg/mL]	MIC50 [23] [µg/mL]	other results
Nc1ncnc2c1ncn2[C@@H]1C[C@H](O)[C@@H](O)[C@H]1O [NORARISTEROMYCIN]	> 400	0.04 (≈ 0.159 µM)	> 400	50	> 400	8 (≈ 31.8 µM)	0.1 (≈ 0.398 µM)	0.01 (≈ 0.0398 µM)	0.2 (≈ 0.796 µM)	> 400	> 400	6 (≈ 23.9 µM)	> 100	> 50	> 400	0.07 (≈ 0.279 µM)	0.03 (≈ 0.119 µM)	> 400	> 400	> 200	MIC50 (CCRF-CEM [7]): > 0.16 µg/mL; MIC50 (CCRF-CEM [9]): > 0.16 µg/mL; MIC50 (CCRF-CEM [22]): 0.4 µg/mL (≈ 1.59 µM); MIC50 (HEL [24]): > 50 µg/mL; MIC50 (HeLa [25]): > 400 µg/mL; MIC50 (Vero [26]): 0.7 µg/mL (≈ 2.79 µM); MIC50 (MDCK [27]): > 100 µg/mL; Minimum cytotoxic concentration (HeLa [28]): > 400 µg/mL
Nc1ncnc2c1ncn2[C@@H]1C=C(CO)[C@@H](O)[C@H]1O [NEOPLANOCIN A]	4	0.2 (≈ 0.76 µM)	7 (≈ 26.6 µM)	20	100	1 (≈ 3.8 µM)	2 (≈ 7.6 µM)	0.6 (≈ 2.28 µM)	2 (≈ 7.6 µM)	2 (≈ 7.6 µM)	> 100	1 (≈ 3.8 µM)	> 4	4 (≈ 15.2 µM)	70 (≈ 266 µM)	0.2 (≈ 0.76 µM)	0.4 (≈ 1.52 µM)	40	> 40	> 1.2	MIC50 (HEL [29]): 4 µg/mL (≈ 15.2 µM); MIC50 (HEL [30]): 3 µg/mL (≈ 11.4 µM); MIC50 (E6SM [31]): 20 µg/mL (≈ 76 µM); MIC50 (E6SM [32]): 70 µg/mL (≈ 266 µM); MIC50 (HEL [24]): 5 µg/mL (≈ 19 µM); MIC50 (HeLa [25]): > 40 µg/mL; MIC50 (Vero [26]): 0.7 µg/mL (≈ 2.66 µM); MIC50 (MDCK [27]): 0.3 µg/mL (≈ 1.14 µM); Minimum cytotoxic concentration (HeLa [28]): 1 µg/mL
